# Screening data deposited in PubChem by several laboratories.
# Most compounds without a hit are left out; they make up all but 2.8% or so of the library.
# Rtt109 HAT inh: inhibitors of Candida albicans Rtt109/Vps75 histone acetyltransferase | AID 540336 | inhibition, % at 34.9 µM | hit rate 0.16% among 330,000 | purified Rtt109/Vps75, ThioGlo CoA-SH fluorescence, 4 h | Q5AAJ8;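 active means inhibition of at least 50% in every replicate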
# T cell HTS: T cell immune modulation candidate; hit rate 0.068% among 330,000; 2C CD8+ T cell-vesicle binding, flow cytometry; hits give low values; response (vesicle binding), % at 7 µM; AID 2052;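 active means response, share of CD8 T cells binding vesicles, and their 90th percentile fluorescence all below set limits, cut at about 80% in these data, passing the limit was not always enough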;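 further: values below 100% mean blocked vesicle binding to the CD8+ T cells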
#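 Assay system – 2C mouse CD8+ T cells · Also added – QL9-loaded Drosophila micro-vesicles · Timing – Cell–vesicle co-incubation 1.5 h at 37 °C, staining 20 min on ice · Signal – flow cytometry of vesicle-bound cells · Measure – percent CD8+ FL2 mean versus row control · Controls – Peptide-free naked vesicles (low) and QL9 vesicles with 0.7% DMSO vehicle (high)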
# GASC-1 inh: human JMJD2C demethylase inhibition | GST-JMJD2C(1-420) H3K9me3 demethylation, DELFIA europium | inhibition, % at 2.35 µM | hit rate 0.069% among 330,000 | AID 2099;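 active means more than half of a compound's replicate wells show inhibition beyond 50%, single wells judged on their own value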;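 further: signal counts dimethyl H3K9 product captured on neutravidin plate; 0% = median of DMSO wells and 100% = 0.3 times that DMSO median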
# Target sequence (Q9H3R0 1-420 limits assumed): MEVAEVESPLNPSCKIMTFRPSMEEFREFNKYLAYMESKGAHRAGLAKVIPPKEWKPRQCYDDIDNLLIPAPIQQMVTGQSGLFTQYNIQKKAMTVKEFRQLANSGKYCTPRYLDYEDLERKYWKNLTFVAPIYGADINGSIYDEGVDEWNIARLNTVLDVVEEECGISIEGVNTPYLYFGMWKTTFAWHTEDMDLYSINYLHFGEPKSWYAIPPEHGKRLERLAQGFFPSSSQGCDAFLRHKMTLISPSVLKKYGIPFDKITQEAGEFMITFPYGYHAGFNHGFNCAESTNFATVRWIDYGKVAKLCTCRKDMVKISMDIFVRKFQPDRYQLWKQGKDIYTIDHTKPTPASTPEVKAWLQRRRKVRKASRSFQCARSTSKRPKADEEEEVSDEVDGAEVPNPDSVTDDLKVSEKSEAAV
# NR3A LBD binder: modulators (binders) of human NR3A ligand-binding domain. NR3A LBD differential scanning fluorimetry, Tm shift; 0% = protein alone, 100% = glycine-bound protein. Tm shift relative to glycine control, % at 25 µM. hit rate 2.5% among 340,000. AID 1259313;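 active means melting temperature shift of at least 10% of the positive control shift, at one fixed dose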
# The depositor's hits bear a star; i = inactive; x = no result given.
SMILES,Rtt109 HAT inh,T cell HTS,GASC-1 inh,NR3A LBD binder
COc1ccc(/C=C2/SC(=S)N(Cc3ccccc3)C2=O)cc1O,8,85,-3,20*
S=C(NCc1ccc2[nH]c3c(c2c1)CCCC3)Nc1ccccc1Cl,-2,623,5,11*
O=C(COC(=O)C1CCN(c2ccc(C(F)(F)F)cn2)CC1)Nc1cccc(F)c1,-4,277,0,12*
O=C(NNC(=O)C1CCN(C(=O)Nc2ccccc2)CC1)c1ccc([N+](=O)[O-])cc1,-4,206,-1,1
CC(C)(C)N1C(=O)[C@H]2[C@@H](c3ccc(Br)cc3)N3C(=O)N(c4cccc(Br)c4)C(=O)[C@@]3(Cc3ccccc3)[C@H]2C1=O,-6,314,-18,10*
COc1ccc(OC)c(Nc2ccc(Nc3cc(OC)ccc3OC)nn2)c1,9,204,-3,6
COC(=O)c1ccc(CNC(=O)C23CC4CC(CC(C4)C2)C3)cc1,-4,226,3,-3
Cc1cccc2cc(CN(Cc3ccc(F)cc3)C(=O)N(C)C)c3nnnn3c12,6,239,3,12*
Oc1c(/C=N/Nc2cccc3cccnc23)ccc2ccccc12,4,210,-13,32*
COc1cc(NC(=O)c2cccc(Cl)c2)ccc1NC(=O)c1cccs1,2,401,8,30*
O=C(CSc1nc2ccccc2c(=O)n1Cc1ccc(C(=O)NC2CC2)cc1)NCc1ccco1,-2,132,61*,1
c1ccc(CSc2ccc(-c3cccs3)nn2)nc1,13,313,-2,1
O=C(COc1ccccc1C(=O)N/N=C\c1ccc(O)c(O)c1)N/N=C/c1ccc(O)c(O)c1,11,176,6,13*
O=S1(=O)[C@H]2C[C@@H]3C=C[C@@]2(CN1Cc1cccc(F)c1)O3,2,319,-12,-3
Cc1ccc(-n2nc3ccc(NC(=O)c4ccc5c(c4)OCO5)cc3n2)cc1,1,339,0,13*
O=C(OC1CCOC1=O)C1CCN(S(=O)(=O)c2ccc(Cl)c(C(F)(F)F)c2)CC1 (stereo unspecified),x,917,0,4
O=C(NCC1CC1)c1ccc(Nc2nc3ccc(Br)cc3[nH]2)cc1,-13,390,4,28*
CN1CCc2c(sc(NC(=O)CS(=O)(=O)c3ccccc3)c2C(N)=O)C1,5,383,14,18*
CCC(=O)c1ccc(OCC(=O)OCC(=O)c2c(N)n(C)c(=O)n(C)c2=O)cc1,-15,379,4,1
C[C@]12CCC(O)CC1CCC1C2CC[C@]2(C)C(c3cc(C(F)(F)F)n[nH]3)CCC12 (stereo partly specified),1,270,-13,24*
CCOC(=O)Nc1ccc2c(C)cc(=O)oc2c1,19,758,0,-1
CCOc1cc(NC(=S)NCCCOC)c(OCC)cc1NC(=O)c1cccs1,-4,171,14,0
CC(C)CN(C(=O)CN(C)CC(=O)Nc1ccccc1C#N)c1c(N)n(CC(C)C)c(=O)[nH]c1=O,4,410,-1,-6
O=C(CN1C(=O)NC2(CCCCC2)C1=O)N1CCOCC1,-4,i,-3,1
Cc1ccccc1OCCC(=O)Nc1cccc(S(=O)(=O)Nc2ccccc2Cl)c1,5,213,2,15*
SMILES,Rtt109 HAT inh,T cell HTS,GASC-1 inh,NR3A LBD binder
CCCC(=O)Nc1c(-c2cccc(OC)c2)c(=O)c2ccccc2n1C,-11,448,-7,1
CN1CCN(S(=O)(=O)c2cccc(C(=O)N(Cc3ccccc3)c3ccccc3)c2)CC1,56*,702,-14,-2
COc1ccc(/C=C2\SC(N3CCc4ccccc4C3)=NC2=O)cc1,5,274,4,12*
O=C(NCCO)Nc1ccc(Cl)cc1,32,111,8,-3
Cc1ccc2oc(-c3cccc(N)c3)nc2c1,-6,406,14,-11
CCOC(=O)C1=CN(CC2CCCCC2)CCC1=O,3,x,x,4
C/C(=N\OCC(=O)Nc1ccc(F)c(F)c1F)c1cc2ccccc2o1,-15,736,6,-8
CCOc1ccc(NC(=O)NC(=O)N(C(C)C)S(C)(=O)=O)cc1,7,138,37,18*
Cc1cc(=O)oc2cc(OCc3ccc(S(=O)(=O)N4CCOCC4)cc3)ccc12,-3,422,-9,18*
CCOc1cc(/C=N/NC(=O)C2CCCC2)ccc1OC(C)C,-11,393,-2,-2
O=C1COc2ccc(C(=O)NCc3ccco3)cc2N1,67*,504,2,-1
